# Laboratory results from ChEMBL document CHEMBL3526002, “Tissue distribution and identification of radioactivity components at elimination phase after oral administration of [¹⁴C]CS-1036, an α-amylase inhibitor, to rats” (Drug Metab Dispos, 2013).
# How the values were obtained:
# Design in all cases: dose 5 mg/kg, dosed compound name [14C]CS-1036, route oral
# Settings in all cases: in vivo
# Blood [1] = assay: Drug uptake in albino F344/DuCrlCrlj rat blood at 5 mg/kg, po after 1 hr by liquid scintillation counting; type: ADME, organism-based
# Summary of the method: (§1)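 Male F344/DuCrlCrlj rats (159–167 g; n = 3 per time point) received a single oral dose of [14C]CS-1036 at 5 mg/kg. Blood was taken from the abdominal aorta at 1, 4, 8, 24, 72, 168 and 336 h. Radioactivity was counted by LSC with external-standard efficiency correction. Results were converted to ng equivalent of CS-1036/ml using specific activity and sample volume, and reported as mean + S.D.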
# Lung [2] = assay: Drug uptake in albino F344/DuCrlCrlj rat lung at 5 mg/kg, po after 4 hrs by liquid scintillation counting; type: ADME, organism-based
# Thymus = assay: Drug uptake in albino F344/DuCrlCrlj rat thymus assessed as ng equivalent of CS-1036 at 5 mg/kg, po after 8 hrs by liquid scintillation counting; type: ADME, organism-based
# Zone of skin [3] = assay: Drug uptake in albino F344/DuCrlCrlj rat skin at 5 mg/kg, po after 168 hrs by liquid scintillation counting; type: ADME, organism-based
# Lung [4] = assay: Drug uptake in albino F344/DuCrlCrlj rat lung at 5 mg/kg, po after 24 hrs by liquid scintillation counting; type: ADME, organism-based
# Small intestine [5] = assay: Drug uptake in albino F344/DuCrlCrlj rat small intestine at 5 mg/kg, po after 168 hrs by liquid scintillation counting; type: ADME, organism-based
# Cerebellum = assay: Drug uptake in albino F344/DuCrlCrlj rat cerebellum assessed as ng equivalent of CS-1036 at 5 mg/kg, po after 4 hrs by liquid scintillation counting; type: ADME, organism-based
# Stomach [6] = assay: Drug uptake in albino F344/DuCrlCrlj rat stomach assessed as ng equivalent of CS-1036 at 5 mg/kg, po after 72 hrs by liquid scintillation counting; type: ADME, organism-based
# Plasma = assay: Drug uptake in albino F344/DuCrlCrlj rat plasma at 5 mg/kg, po after 24 hrs by liquid scintillation counting; type: ADME, organism-based
# Small intestine [7] = assay: Drug uptake in albino F344/DuCrlCrlj rat small intestine assessed as ng equivalent of CS-1036 at 5 mg/kg, po after 336 hrs by liquid scintillation counting; type: ADME, organism-based
# [8] = Drug uptake in albino F344/DuCrlCrlj rat epididymis at 5 mg/kg, po after 8 hrs by liquid scintillation counting; type: ADME, organism-based
# [9] = Drug uptake in albino F344/DuCrlCrlj rat bone marrow at 5 mg/kg, po after 72 hrs by liquid scintillation counting; type: ADME, organism-based
# [10] = Drug uptake in albino F344/DuCrlCrlj rat brown fat assessed as ng equivalent of CS-1036 at 5 mg/kg, po after 24 hrs by liquid scintillation counting; type: ADME, organism-based, Brown adipose tissue
# Kidney [11] = assay: Drug uptake in albino F344/DuCrlCrlj rat kidney at 5 mg/kg, po after 336 hrs by liquid scintillation counting; type: ADME, organism-based
# Stomach [12] = assay: Drug uptake in albino F344/DuCrlCrlj rat stomach at 5 mg/kg, po after 168 hrs by liquid scintillation counting; type: ADME, organism-based
# Stomach [13] = assay: Drug uptake in albino F344/DuCrlCrlj rat stomach at 5 mg/kg, po after 24 hrs by liquid scintillation counting; type: ADME, organism-based
# Pancreas [14] = assay: Drug uptake in albino F344/DuCrlCrlj rat pancreas assessed as ng equivalent of CS-1036 at 5 mg/kg, po after 168 hrs by liquid scintillation counting; type: ADME, organism-based
# Blood [15] = assay: Drug uptake in albino F344/DuCrlCrlj rat blood assessed as ng equivalent of CS-1036 at 5 mg/kg, po after 72 hrs by liquid scintillation counting; type: ADME, organism-based; summary of the method: as §1
# [16] = Drug uptake in albino F344/DuCrlCrlj rat eyeball assessed as ng equivalent of CS-1036 at 5 mg/kg, po after 1 hr by liquid scintillation counting; type: ADME, organism-based
# Cerebrum [17] = assay: Drug uptake in albino F344/DuCrlCrlj rat cerebrum at 5 mg/kg, po after 168 hrs by liquid scintillation counting; type: ADME, organism-based
# Summary of the method: (§2)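 Single oral [14C]CS-1036 at 5 mg/kg was given to male rats (159–167 g; n = 3). Cerebrum was collected after aortic bleeding at 1, 4, 8, 24, 72, 168 or 336 h, weighed, and homogenized in 2 volumes of saline. A 0.5 ml aliquot was solubilized in Soluene-350 and counted by LSC with external-standard correction. Results are in ng equivalent/g tissue from specific activity and sample weight.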
# Cerebrum [18] = assay: Drug uptake in albino F344/DuCrlCrlj rat cerebrum assessed as ng equivalent of CS-1036 at 5 mg/kg, po after 168 hrs by liquid scintillation counting; type: ADME, organism-based; summary of the method: as §2
# Kidney [19] = assay: Drug uptake in albino F344/DuCrlCrlj rat kidney assessed as ng equivalent of CS-1036 at 5 mg/kg, po after 1 hr by liquid scintillation counting; type: ADME, organism-based
# Lung [20] = assay: Drug uptake in albino F344/DuCrlCrlj rat lung assessed as ng equivalent of CS-1036 at 5 mg/kg, po after 4 hrs by liquid scintillation counting; type: ADME, organism-based
# Stomach [21] = assay: Drug uptake in albino F344/DuCrlCrlj rat stomach at 5 mg/kg, po after 4 hrs by liquid scintillation counting; type: ADME, organism-based
# Zone of skin [22] = assay: Drug uptake in albino F344/DuCrlCrlj rat skin at 5 mg/kg, po after 336 hrs by liquid scintillation counting; type: ADME, organism-based
# [23] = Drug uptake in albino F344/DuCrlCrlj rat fat at 5 mg/kg, po after 168 hrs by liquid scintillation counting; type: ADME, organism-based, Adipose tissue
# Summary of the method: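 Male F344/DuCrlCrlj rats (bought at 7 weeks, acclimatized 5–6 days; 159–167 g; n = 3 per time point) received a single oral dose of [14C]CS-1036 at 5 mg/kg. White adipose tissue was collected after abdominal aortic bleeding at 1, 4, 8, 24, 72, 168 or 336 h. Samples were counted by LSC with external-standard efficiency correction. Results were converted to ng equivalents per g from specific activity and sample weight.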
# [24] = Drug uptake in albino F344/DuCrlCrlj rat mandibular gland at 5 mg/kg, po after 4 hrs by liquid scintillation counting; type: ADME, organism-based
# Large intestine = assay: Drug uptake in albino F344/DuCrlCrlj rat large intestine at 5 mg/kg, po after 168 hrs by liquid scintillation counting; type: ADME, organism-based
# [25] = Drug uptake in albino F344/DuCrlCrlj rat pituitary gland at 5 mg/kg, po after 24 hrs by liquid scintillation counting; type: ADME, organism-based
# [26] = Drug uptake in albino F344/DuCrlCrlj rat eyeball at 5 mg/kg, po after 1 hr by liquid scintillation counting; type: ADME, organism-based
# Pancreas [27] = assay: Drug uptake in albino F344/DuCrlCrlj rat pancreas at 5 mg/kg, po after 8 hrs by liquid scintillation counting; type: ADME, organism-based
# [28] = Drug uptake in albino F344/DuCrlCrlj rat testis at 5 mg/kg, po after 4 hrs by liquid scintillation counting; type: ADME, organism-based
# [29] = Drug uptake in albino F344/DuCrlCrlj rat trachea assessed as ng equivalent of CS-1036 at 5 mg/kg, po after 24 hrs by liquid scintillation counting; type: ADME, organism-based
# Adrenal gland = assay: Drug uptake in albino F344/DuCrlCrlj rat adrenal gland assessed as ng equivalent of CS-1036 at 5 mg/kg, po after 1 hr by liquid scintillation counting; type: ADME, organism-based
compound,measurement,setting,value
C[C@H]1O[C@@H](O[C@H]2[C@H](O)[C@@H](O)[C@@H](O[14C@H]3[14C@H](O)[14CH2]N[14C@@H]3[14CH2]O)O[C@@H]2CO)[C@H](O)[C@@H](O)[C@@H]1O,Radiolabel recovery,Blood [1],60.5 ngequiv/ml
same,Radiolabel recovery,Lung [2],37.8 ngequiv/g
same,Radiolabel recovery,Thymus,47 ngequiv/g
same,Radiolabel recovery,Zone of skin [3],53.3 ngequiv/g
same,Radiolabel recovery,Lung [4],72 ngequiv/g
same,Radiolabel recovery,Small intestine [5],13 ngequiv/g
same,Radiolabel recovery,Cerebellum,0.6 ngequiv/g
same,Radiolabel recovery,Stomach [6],21.8 ngequiv/g
same,Radiolabel recovery,Plasma,46.3 ngequiv/ml
same,Radiolabel recovery,Small intestine [7],1.92 ngequiv/g
same,Radiolabel recovery,[8],40.8 ngequiv/g
same,Radiolabel recovery,[9],98.9 ngequiv/g
same,Radiolabel recovery,[10],63 ngequiv/g
same,Radiolabel recovery,Kidney [11],12 ngequiv/g
same,Radiolabel recovery,Stomach [12],23.9 ngequiv/g
same,Radiolabel recovery,Stomach [13],118 ngequiv/g
same,Radiolabel recovery,Pancreas [14],5.8 ngequiv/g
same,Radiolabel recovery,Blood [15],6.6 ngequiv/ml
same,Radiolabel recovery,[16],3.2 ngequiv/g
same,Radiolabel recovery,Cerebrum [17],6.2 ngequiv/g
same,Radiolabel recovery,Cerebrum [18],3.11 ngequiv/g
same,Radiolabel recovery,Kidney [19],102 ngequiv/g
same,Radiolabel recovery,Lung [20],10.3 ngequiv/g
same,Radiolabel recovery,Stomach [21],129 ngequiv/g
same,Radiolabel recovery,Zone of skin [22],24.9 ngequiv/g
same,Radiolabel recovery,[23],130 ngequiv/g
same,Radiolabel recovery,[24],51.1 ngequiv/g
same,Radiolabel recovery,Large intestine,26.4 ngequiv/g
same,Radiolabel recovery,[25],70.8 ngequiv/g
same,Radiolabel recovery,[26],17.7 ngequiv/g
same,Radiolabel recovery,Pancreas [27],325 ngequiv/g
same,Radiolabel recovery,[28],22.3 ngequiv/g
same,Radiolabel recovery,[29],7.1 ngequiv/g
same,Radiolabel recovery,Adrenal gland,3.3 ngequiv/g
